In the RNAGym collection of RNA variant scans (doi:10.1126/science.aae0568):
Fewer inactive variants are shown than the library holds.

B1: tRNA (parent)
chain: GUUCCGUUGGCGUAAUGGUAACGCGUCUCCCUCCUAAGGAGAAGACUGCGGGUUCGAGUCCCGUACGGAACG

Variants of: B1
Test: yeast fitness relative to wild type (ratio to wild type); higher = fitter; tRNA-Arg(CCU), competitive growth, 37 C, YPD
Method in brief: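 Start and end populations of a pooled competition were compared by 100-nucleotide paired-end sequencing of gene amplicons. The Saccharomyces cerevisiae strains carried tRNA-Arg(CCU) gene variants at the native genomic locus, synthesised with a 3% per-site mutation rate at 69 sites, and competed in YPD at 37°C for 24 hours in six parallel replicates. Darwinian fitness relative to wild type was based on the change in genotype frequencies. Genotypes required ≥ 100 starting reads, and estimates < 0.5 were set to 0.5.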

C27U U32C C62G and U28A C55G A70G cannot be ordered by yeast fitness: no more than 0.5 for the first, no more than 0.5 for the second.

C27U C55A G58A and C27U C34A U54C cannot be ordered by yeast fitness: no more than 0.5 for the first, no more than 0.5 for the second.

First: U28G A69U
Second: U28C A43C G67C
The yeast fitness of the first is higher: 0.789 for the first, 0.528 for the second.

First: U28A C29G C31U G68A
Second: U28G G38C C62G C66U
The yeast fitness of the first is higher: 0.547 for the first, no more than 0.5 for the second.

U28C G41C C49A C61U A70U and C27U C34U G41C U47G cannot be ordered by yeast fitness: no more than 0.5 for the first, no more than 0.5 for the second.

First: U28C C33G G38A U54C U64G
Second: U28C C60A
The yeast fitness of the first is lower: no more than 0.5 for the first, 0.632 for the second.

First: U28C C60G
Second: U28C A42G C55U A70U
The yeast fitness of the first is higher: 0.572 for the first, no more than 0.5 for the second.

First: C27U C62U G67A
Second: U28A U32C C49G G52A
The yeast fitness of the first is higher: 0.573 for the first, no more than 0.5 for the second.

C27U G38C G67A and U28A A45C C46A cannot be ordered by yeast fitness: no more than 0.5 for the first, no more than 0.5 for the second.

Compared with U28G A36G G51A, U28A C66U is higher in yeast fitness: no more than 0.5 for the first, 0.796 for the second.

U28A C33A G52A and U28G C29G G41A cannot be ordered by yeast fitness: no more than 0.5 for the first, no more than 0.5 for the second.

First: C27U U35C A43C A69U
Second: U28C A40G A70U
The yeast fitness of the first is higher: 0.62 for the first, 0.603 for the second.

Going from U28A G44A G68A to U28C C31U, the yeast fitness rises from 0.544 to 0.981.

U28A C30U C55A and U28C C49G U59C cannot be ordered by yeast fitness: no more than 0.5 for the first, no more than 0.5 for the second.

Compared with C27U U28C A45C, C27U C33U G51A A70G is lower in yeast fitness: 0.773 for the first, 0.555 for the second.

U28G C46G C49U and C27U G41C C61G cannot be ordered by yeast fitness: no more than 0.5 for the first, no more than 0.5 for the second.

Compared with U28G G41C U53A, U28A C31A A42C A45U G51A U64A is higher in yeast fitness: no more than 0.5 for the first, 0.512 for the second.

First: U28C U59G
Second: U28G A43G
The yeast fitness of the first is higher: 0.852 for the first, 0.643 for the second.

First: U28A C29G C33A A42U A70U
Second: C29A A45C C46U G51A G56A
The yeast fitness of the first is higher: 0.531 for the first, no more than 0.5 for the second.

Compared with C27U C46U A69C, U28C A37U A57C A69U A70C is lower in yeast fitness: 0.776 for the first, no more than 0.5 for the second.

Compared with C27U G44A G52A A57C, U28G A45C is higher in yeast fitness: 0.538 for the first, 0.655 for the second.

Going from C27U U28A A37G A57C G58C to U28A A37C C61G, the yeast fitness falls from 1 to no more than 0.5.

First: U28C C49U G63U
Second: U28G A40U U59C
The yeast fitness of the first is lower: 0.531 for the first, 0.576 for the second.

First: U28C G58C C62G A70U
Second: C27U C49A
The yeast fitness of the first is lower: no more than 0.5 for the first, 0.785 for the second.

Compared with C27U C46U G48A G68A, U28A C29G C33U C34G A42U G58A is lower in yeast fitness: 0.635 for the first, no more than 0.5 for the second.

U28C A40G G52C and C27U G52A U53A C62U cannot be ordered by yeast fitness: no more than 0.5 for the first, no more than 0.5 for the second.

First: C27U G38C A57U
Second: C27U U35G A42U
The yeast fitness of the first is higher: 0.552 for the first, no more than 0.5 for the second.

First: C27U U35C A69U
Second: U28A C46U A70G
The yeast fitness of the first is higher: 0.802 for the first, 0.634 for the second.

First: U28C A40G A45C A70U
Second: U28G C33A A45C
The yeast fitness of the first is higher: 0.911 for the first, no more than 0.5 for the second.

U28A C34U G52A U59C C66U and U28A C29A A37G cannot be ordered by yeast fitness: no more than 0.5 for the first, no more than 0.5 for the second.

First: U28A A36C
Second: U28C A37C U47C
The yeast fitness of the first is lower: 0.511 for the first, 0.697 for the second.

Going from C27U G38A G51A to U28C C29G, the yeast fitness rises from no more than 0.5 to 0.566.

Compared with U28C C29A, U28A A43U A65U is lower in yeast fitness: 0.703 for the first, no more than 0.5 for the second.

U28C G51C A65C and C27U C34G C60A cannot be ordered by yeast fitness: no more than 0.5 for the first, no more than 0.5 for the second.

First: C27U G63A
Second: U28C G52A C61U A70C
The yeast fitness of the first is higher: 0.867 for the first, 0.549 for the second.

Going from U28A C33G A43C A57C G67A A69U to U28G A42C A57C, the yeast fitness rises from no more than 0.5 to 0.627.

Compared with U28A G56C G67U, U28C C34G A40G A43G C46G G52A C55U is higher in yeast fitness: 0.525 for the first, 0.613 for the second.

C27U U28A U32A C34U A36C C55A A65C A70C and U28A C33G A36U A40G U54C A65U cannot be ordered by yeast fitness: no more than 0.5 for the first, no more than 0.5 for the second.

C29A A37U A65U and U28A A42G C55A C66A cannot be ordered by yeast fitness: no more than 0.5 for the first, no more than 0.5 for the second.

Going from C29A A40C to C29A A40U, the yeast fitness falls from 0.741 to 0.684.

Compared with U28C C31U C60U, C27U U28A U32A C34U A36C C55A is higher in yeast fitness: no more than 0.5 for the first, 0.543 for the second.

Compared with U28A A37U A69C, U28C C55U G67C is higher in yeast fitness: no more than 0.5 for the first, 0.557 for the second.

U28G U32A G38C A65C G67C and C27U C33U U35C cannot be ordered by yeast fitness: no more than 0.5 for the first, no more than 0.5 for the second.

Compared with C27U C66A G68C, U28A C49G A57G is lower in yeast fitness: 0.543 for the first, no more than 0.5 for the second.

First: U28A C55A
Second: U28A C55U
The yeast fitness of the first is lower: 0.52 for the first, 0.739 for the second.

Going from U28A C55G to U28A G67C, the yeast fitness rises from 0.537 to 0.774.

Compared with U28C C33G A40G G51C C61U A65U, C27U U28A U32A C34U A36C is higher in yeast fitness: no more than 0.5 for the first, 0.554 for the second.

First: C27U C66U A69U
Second: U28A C33U C55G
The yeast fitness of the first is higher: 0.779 for the first, no more than 0.5 for the second.

U28G U54G A65C G67A and U28A G41A G67A cannot be ordered by yeast fitness: no more than 0.5 for the first, no more than 0.5 for the second.

Compared with U28G C33G C49U, C29A A43C is higher in yeast fitness: no more than 0.5 for the first, 0.748 for the second.

First: U28C C46A
Second: U28C C46G
The yeast fitness of the first is lower: 0.992 for the first, 1.08 for the second.

First: U28C A42C C55U G68C
Second: U28C U35A
The yeast fitness of the first is lower: no more than 0.5 for the first, 0.578 for the second.

First: U28A U64G
Second: U28A G39A U64G
The yeast fitness of the first is higher: 0.709 for the first, no more than 0.5 for the second.

Compared with U28C C34U C55U C61A, U28G C29A C66U is lower in yeast fitness: 0.592 for the first, no more than 0.5 for the second.

Going from U28C A57G to U28A C29G A36C, the yeast fitness falls from 0.896 to 0.516.

First: C27U G58A A70G
Second: U28G C46G C49U A69C
The yeast fitness of the first is higher: 0.753 for the first, no more than 0.5 for the second.

First: U28C A37C A40U C55U
Second: C27U U32A G52A C66U G67C
The yeast fitness of the first is higher: 0.525 for the first, no more than 0.5 for the second.

Going from U28G G38A C60G A65C A69C to U28G C34A U35C, the yeast fitness falls from 0.618 to no more than 0.5.

First: U28A A42G C60U
Second: U28C G44A A57G
The yeast fitness of the first is lower: no more than 0.5 for the first, 0.578 for the second.

Going from C29A A42U to C27U U28G A40C A69C, the yeast fitness falls from 0.632 to 0.607.

C27U C33U U47A A70C and U28C U54G A57C C62U cannot be ordered by yeast fitness: no more than 0.5 for the first, no more than 0.5 for the second.

C27U G51C C55A C60A and U28A U35C A37C U64A G67A cannot be ordered by yeast fitness: no more than 0.5 for the first, no more than 0.5 for the second.

First: U28A G68A
Second: U28G C61A
The yeast fitness of the first is higher: 0.581 for the first, 0.561 for the second.

First: U28C A42C
Second: C27U G41A G58C A69C
The yeast fitness of the first is higher: 0.858 for the first, 0.645 for the second.

U28A A40G A65U C66U and U28A G41A G56A C62U cannot be ordered by yeast fitness: no more than 0.5 for the first, no more than 0.5 for the second.

First: C27U G48A C49U
Second: U28G U59A A70C
The yeast fitness of the first is higher: 1.01 for the first, no more than 0.5 for the second.

Going from C29A A65U to C29A A65G, the yeast fitness rises from 0.626 to 0.667.

U28C A43C G44C C61G A65U and U28C A57U A65U cannot be ordered by yeast fitness: no more than 0.5 for the first, no more than 0.5 for the second.

First: U28C C33G G38A U64G
Second: C27U U59G
The yeast fitness of the first is lower: no more than 0.5 for the first, 0.823 for the second.

U28G A36G A65U and C29A A36U G50C C55G C61G cannot be ordered by yeast fitness: no more than 0.5 for the first, no more than 0.5 for the second.

Compared with U28A G51C A57C, U28A A37G A40G is lower in yeast fitness: 0.53 for the first, no more than 0.5 for the second.

First: U28A G52C
Second: U28A G51A A57U
The yeast fitness of the first is lower: no more than 0.5 for the first, 0.598 for the second.

Compared with C27U C55U, C27U G39C C60A is lower in yeast fitness: 0.773 for the first, no more than 0.5 for the second.

Going from U28A C60G C66G A69G to U28C C62A, the yeast fitness rises from no more than 0.5 to 0.746.

Compared with C27U U32A C66U G67C, U28G A57U U59C is lower in yeast fitness: 0.598 for the first, no more than 0.5 for the second.

Compared with U28G C60G, C27U U28G A40C C55G A70C is lower in yeast fitness: 0.603 for the first, no more than 0.5 for the second.

Compared with C27U U54G C55U, C27U G56C is higher in yeast fitness: no more than 0.5 for the first, 0.595 for the second.

Going from C27U G56A to C27U G38C A69U, the yeast fitness falls from 0.998 to no more than 0.5.

Compared with C27U G51C C55A, C27U G38A is higher in yeast fitness: no more than 0.5 for the first, 0.773 for the second.

Compared with C27U G38C, C29A A42U U64C A69C is lower in yeast fitness: 0.626 for the first, no more than 0.5 for the second.

Going from C29A A40U A45C C46A C49A A57G to U28A A42G, the yeast fitness rises from no more than 0.5 to 0.667.

Compared with U28C A45U G48C, C27U U53C is lower in yeast fitness: 0.638 for the first, 0.617 for the second.

First: U28A C31A A36C A45G G48C
Second: C27U G48C
The yeast fitness of the first is lower: 0.619 for the first, 0.958 for the second.

For U28A A42G C66U G67C, the yeast fitness was no more than 0.5.
